The results in this text go back to ChEMBL document CHEMBL1148815, “New series of antiprion compounds: pyrazolone derivatives have the potent activity of inhibiting protease-resistant prion protein accumulation” (J Med Chem, 2007).

Each structure is given as a SMILES string.

Data set [1] deals with ScN2a. The data set is described as follows: Antiprion activity in ScN2a cells assessed as inhibition of protease-resistant prion protein accumulation. Type of data set: functional, cell-based. The settings on record: Mus musculus. Put shortly: (§1)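 Mouse N2a cells carrying RML scrapie (ScN2a) or N2a#58 cells carrying Fukuoka-1 (F3), grown in Opti-MEM with 10% FBS. Compound added at passage (10% confluency), cells grown to confluence over 3–4 days, then lysed. Lysates digested with 10 µg/mL proteinase K for 30 min at 37 °C. PrP-res detected by SDS-PAGE/immunoblot with SAF83. IC50 is the concentration halving PrP-res relative to control.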

Data set [2] in a line: Antiprion activity in F3 cells assessed as inhibition of protease-resistant prion protein accumulation. The following applies: Mus musculus, N2a #58 F3. Type of data set: functional, cell-based. Put shortly:
as §1

The nature of data set [3]: Hydroxy radical scavenging activity by ESR spin-trapping method. In kind it is functional. Put shortly:
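A mixture of 25 mM H2O2, 25 mM DMPO and compound was UV-irradiated. Hydroxyl radical scavenging was expressed as IC50.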

A short description of data set [4]: Superoxide dismutase like activity assessed as inhibition of WST1 tetrazolium formation at 1 mM. In kind it is functional. On the set-up: scale not given: the % may be the effect or the level left. Put shortly: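 Xanthine-based photometric kit assay with WST-1 tetrazolium salt. Compound was tested at 1 mM.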
(In general: Formazan colour is commonly taken as a measure of viable cells.)

Data set [5] can be described thus: Superoxide dismutase like activity assessed as inhibition of WST1 tetrazolium formation at 1 mM in presence of 2 mM Cu(II). In kind it is functional. More on the design: scale not given: the % may be the effect or the level left.
Data set [6] can be described thus: Cytotoxicity against human NB69 cells by MTT assay. In kind it is cell-based. The settings on record: read-out: LD50 (the source's name).
For data set [7], the system named is ScN2a. As to the kind of experiment: Cytotoxicity against mouse ScN2a cells by MTT assay. Type of data set: cell-based.
Data set [8] can be described thus: Cytotoxicity against mouse F3 cells by MTT assay. Type of data set: cell-based. The settings on record: n2a #58 f3.

One may read the IC50 as the concentration at which inhibition is half-maximal. As to `O=C1CC(C(F)(F)F)=NN1c1ccccc1`, the figures for the IC50 (in the data set with ScN2a [1]; in data set [2]; in data set [3]) were 398 nM, 631 nM and 810 nM, respectively. Also, the Activity is 13.4% in data set [4], 7.4% in data set [5], > 1000 nM with ScN2a [7] and > 1000 nM in data set [8]. Moreover, the CC50 in data set [6] is > 1000 nM.

Take `O=C1CC(Cc2ccccc2)=NN1c1ccccc1`: the CC50 in data set [6] was > 300 nM. Moreover, the Activity (in the data set with ScN2a [7]; in data set [8]) was > 1000 nM in each case.

On to `COc1ccc(C2=NN(c3ccccc3)C(=O)C2)cc1`, for which the CC50 in data set [6] was > 1000 nM. Further, the Activity (in the data set on ScN2a [7]; in data set [8]) was > 100 nM throughout.

As to `CC1=NN(c2ccccc2)C(=O)C1CC(C)C` (stereo not drawn), the IC50 in data set [2] came to 16 nM. Besides, the CC50 in data set [6] is > 1000 nM. Moreover, the Activity (in the data set on ScN2a [7]; in data set [8]) was > 1000 nM in each case.

Take `C=C(C)C1=NN(c2ccccc2)C(=O)C1`: the IC50 in the data set on ScN2a [1] is 158 nM; in data set [2] it was 794 nM. Moreover, the CC50 in data set [6] was > 1000 nM. For the same compound, the Activity (with ScN2a [7]; in data set [8]) was > 1000 nM each time.

For `COc1ccc(N2N=C(C)CC2=O)cc1`, the CC50 in data set [6] is > 1000 nM. The Activity (in the data set on ScN2a [7]; in data set [8]) was > 100 nM throughout.

Take `CC1=NN(c2ccccc2)C(=O)C1c1ccccn1` (stereo not drawn): the IC50 came to 79 nM with ScN2a [1] and 631 nM in data set [2]. Besides, in data set [6], the CC50 was > 1000 nM. The Activity (in the data set with ScN2a [7]; in data set [8]) was > 1000 nM throughout.

For `COC(=O)NC1=NN(c2ccccc2)C(=O)C1`, the values for the IC50 (with ScN2a [1]; in data set [2]) were 6 nM and 501 nM, respectively. Besides, the CC50 in data set [6] was > 1000 nM. Also, the Activity (with ScN2a [7]; in data set [8]) was > 1000 nM in each case.

On to `O=C(NC1=NN(c2ccccc2)C(=O)C1)NC1CCCC1`, for which the IC50 was 126 nM in the data set on ScN2a [1] and 158 nM in data set [2]. Further, in data set [6], the CC50 was > 1000 nM. Further, the Activity (with ScN2a [7]; in data set [8]) was > 1000 nM throughout.

On to `C=CC1CN2CC[C@H]1C[C@H]2[C@H](O)c1ccnc2ccc(OC)cc12` (single isomer, unassigned) [QUININE], for which the IC50 in the data set with ScN2a [1] turned out to be 10000 nM.

`CC1=NN(c2ccc(Cl)cc2)C(=O)C1`: in the data set with ScN2a [1], the IC50 worked out at 0.5 nM. The CC50 in data set [6] was > 1000 nM. The Activity (with ScN2a [7]; in data set [8]) was > 100 nM each time.

In turn, `CC1=NN(c2ccccc2)C(=O)C1C1CC1` (stereo not drawn) gave an IC50 in data set [3] of 720 nM. The Activity in data set [4] is 15.9%; in data set [5] it was 35.4%; in the data set on ScN2a [7] it was > 1000 nM; in data set [8], > 1000 nM. Also, the CC50 in data set [6] is > 1000 nM.

For the compound `O=C1CC(c2ccccc2)=NN1c1ccccc1`, in data set [6], the CC50 is > 1000 nM. In addition, the Activity (with ScN2a [7]; in data set [8]) was > 100 nM in each case.

`CC1=NN(c2ccccc2)C(=O)C1c1ccccc1` (stereo not drawn): the IC50 was found to be 40 nM in the data set with ScN2a [1], 1 nM in data set [2] and 790 nM in data set [3]. Moreover, the CC50 in data set [6] was > 1000 nM. The Activity (in the data set on ScN2a [7]; in data set [8]) was > 100 nM throughout.

With `O=C(NC1=NN(c2ccccc2)C(=O)C1)Oc1ccccc1`, in data set [3], half-maximal inhibition (IC50) was put at 380 nM. Further, the Activity was 5.6% in data set [4], 11.6% in data set [5], > 1000 nM with ScN2a [7] and > 1000 nM in data set [8].

In the case of `O=C(NC1=NN(c2ccccc2)C(=O)C1)c1ccccc1`, the IC50 with ScN2a [1] stood at 2000 nM; in data set [2] it was 1260 nM; in data set [3], 220 nM. The Activity in data set [4] was 9.2%; in data set [5], 3.2%; in the data set on ScN2a [7], > 1000 nM; in data set [8] it was > 1000 nM. In data set [6], the CC50 is > 1000 nM.

`O=C(Nc1ccccc1)C1=NN(c2ccccc2)C(=O)C1`: the IC50 in the data set with ScN2a [1] turned out to be 398 nM; in data set [2], 1580 nM. In addition, the CC50 in data set [6] is > 1000 nM. Further, the Activity (with ScN2a [7]; in data set [8]) was > 1000 nM in each case.

As to `CC1=NN(c2ccccc2)C(=O)C1` [EDARAVONE], the figures for the IC50 (with ScN2a [1]; in data set [3]) were > 1000 nM and 250 nM, respectively. For the same compound, the Activity was 0.6% in data set [4] and 5.7% in data set [5].

As to `CC1=NN(c2ccccc2)C(=O)C1C(=O)c1ccccc1` (stereo not drawn), the half-inhibitory concentration (IC50) in the data set on ScN2a [1] amounted to 6 nM; in data set [2] it was 1000 nM; in data set [3], 610 nM. Also, in data set [6], the CC50 was > 1000 nM. The Activity (in the data set on ScN2a [7]; in data set [8]) was > 1000 nM in each case.

In the case of `CC1=NN(C2CCCCC2)C(=O)C1`, the figures for the IC50 (with ScN2a [1]; in data set [2]) were 13 nM and 25 nM, respectively. Besides, the CC50 in data set [6] is > 1000 nM. The Activity (in the data set with ScN2a [7]; in data set [8]) was > 1000 nM throughout.

Regarding `C=C[C@H]1CN2CC[C@H]1C[C@@H]2[C@@H](O)c1ccnc2ccc(OC)cc12` [QUINIDINE], the IC50 in the data set with ScN2a [1] is 5000 nM.

As to `O=C1CC(c2ccc([N+](=O)[O-])cc2)=NN1c1ccccc1`, the IC50 was 3 nM in the data set with ScN2a [1], 3 nM in data set [2] and 90 nM in data set [3]. Besides, the Activity in data set [4] is 1.8%; in data set [5], 11.9%; with ScN2a [7], > 1000 nM; in data set [8] it was > 1000 nM. Moreover, in data set [6], the CC50 was > 1000 nM.
